TNAP inh hi DEA: inhibitors of human TNAP at high phosphate acceptor concentration; P05186; purified TNAP, CDP-star luminescence, 1 M DEA; inhibition, % at 20 µM; 0.03% of 200,000 active; AID 1135;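 active = over 50% inhibition of tissue-nonspecific alkaline phosphatase at 20 µM in the single-dose screen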
Target sequence (P05186 whole entry, looked up): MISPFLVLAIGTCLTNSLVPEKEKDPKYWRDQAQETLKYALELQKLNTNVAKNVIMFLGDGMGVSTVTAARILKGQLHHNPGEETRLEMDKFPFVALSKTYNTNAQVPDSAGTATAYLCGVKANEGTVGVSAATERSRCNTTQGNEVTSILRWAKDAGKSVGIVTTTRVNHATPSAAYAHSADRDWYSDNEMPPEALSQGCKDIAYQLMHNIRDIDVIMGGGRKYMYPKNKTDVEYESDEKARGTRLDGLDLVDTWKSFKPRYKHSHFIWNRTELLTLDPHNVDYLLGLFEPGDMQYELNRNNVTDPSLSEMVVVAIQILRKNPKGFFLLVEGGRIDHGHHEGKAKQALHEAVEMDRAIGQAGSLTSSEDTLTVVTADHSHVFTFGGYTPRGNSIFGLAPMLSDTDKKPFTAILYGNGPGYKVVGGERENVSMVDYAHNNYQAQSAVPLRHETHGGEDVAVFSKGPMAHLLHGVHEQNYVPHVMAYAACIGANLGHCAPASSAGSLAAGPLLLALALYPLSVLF
TNAP act hiacc: increases human TNAP activity under high phosphate acceptor concentration; activation factor at 20 µM; 200,000 tested, under 10 active; purified TNAP, CDP-star luminescence, 1 M DEA, 30 min; stronger effect = higher value; 0 = EDTA background, 1 = DMSO-only activity; AID 1136;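 active = activation factor at least 2 at 20 µM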
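Measured by: Luminescent substrate turnover signal | Test system: Human TNAP | Input: TNAP 1/800 final | Dosing: 20 µM single point | Schedule: 30 min, room temperature | Controls: EDTA wells as negative control, DMSO wells as positive control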
PTEN del growth: suppresses growth of cells with PTEN deletion. viability, % at 10 µM. 1.2% of 140,000 active. HCT116 PTEN-null viability, CellTiter-Glo, 60 h; stronger effect = lower value;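 active = viability at or below a set limit, 4 SD under the median of all tested compounds, cut at about 3.7% in these data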;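 also: PTEN knockout HCT116 line with beta catenin targeted HCT116 as companion control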
TNAP inh no acc: inhibitors of human TNAP without phosphate acceptor; 0.26% of 200,000 active; purified TNAP, CDP-star luminescence, 30 min; AID 1012; inhibition, % at 20 µM;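 active = tissue-nonspecific alkaline phosphatase inhibition above about 50% at 20 µM in the single-dose screen, limit read from the data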
bCat KO growth: beta-catenin-lacking colon tumor cell growth suppression. HCT116 beta-catenin knockout viability, CellTiter-Glo, 60 h; stronger effect = lower value. viability, % at 10 µM. 1.5% of 140,000 active;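 active = viability at or under a set limit, the compound median less 4 SD, cut at about 6% in these data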
L major viab: inhibitors of Leishmania major promastigote growth | Leishmania major promastigotes, resazurin fluorescence viability | inhibition, % at 10 µM | 9% of 200,000 active; in the data active = inhibition above about 50%;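 also: promastigotes grown with compound for 44 hours at 28 °C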
Each line names hits and unclear results; the compound was inactive in the other large screens. Rows were chosen to be rich in hits. Some 9.6% of all compounds tested hit in one or more screens of this group.

N#Cc1cc(-c2ccccc2)nc(Oc2ccc(Cl)cc2)n1	L major viab 77.2
CN(C)c1ccc(/C=N/NC(=O)CCc2c[nH]c3ccccc23)cc1	none (no result: PTEN del growth, bCat KO growth)
COc1cc(/C=N/NC(=O)c2ccc(CSc3nc4ccccc4[nH]3)cc2)ccc1O	none (no result: PTEN del growth, bCat KO growth)
O=C(CN1CCN(c2ccc(F)cc2)CC1)c1ccc2c(c1)OCO2	L major viab 88
Cc1ccsc1C(=O)C1CCCN(Cc2cccn2-c2ccc(Cl)cn2)C1 (stereo unspecified)	L major viab 94.3 (no result: PTEN del growth, bCat KO growth)
O=C(Nc1ccc(S(=O)(=O)N2CCOCC2)cc1)c1ccc(CN2CCc3ccccc3C2)cc1	L major viab 90.6
Cc1ccc(S(=O)(=O)Oc2ccccc2/C=N/N=C(N)N)cc1	L major viab 74 (no result: PTEN del growth, bCat KO growth)
COc1ccc(-n2ncc(Cl)c(Cl)c2=O)cc1	L major viab 82 (no result: PTEN del growth, bCat KO growth)
COc1ccc(C(=O)Nc2nc3ccc(S(C)(=O)=O)cc3s2)cc1OC	none (no result: PTEN del growth, bCat KO growth)
CCC(CO)n1c(=S)[nH]c2cc(OC)c(OC)cc2c1=O (stereo unspecified)	none (no result: PTEN del growth, bCat KO growth)
CCN(Cc1ccccc1)C(c1cccs1)c1nnnn1C1CCCCC1 (stereo unspecified)	none
CCN(CC)S(=O)(=O)c1cccc(NC(=O)/C=C/c2cccc([N+](=O)[O-])c2)c1	L major viab 99
Cc1ccc(OCC(O)CN2CCN(c3ccccn3)CC2)c(C)c1 (stereo unspecified)	none (no result: PTEN del growth, bCat KO growth)
O=C(CCCc1nc2ccccc2s1)NCc1cccnc1	none (no result: PTEN del growth, bCat KO growth)
Cc1ccc(C(OCC(O)CN2CCCCC2CO)c2ccccc2)cc1 (stereo unspecified)	L major viab 84.1 (no result: PTEN del growth, bCat KO growth)
CCOC(=O)c1nnc(-c2ccccc2)nc1N1CC(C)OC(C)C1 (stereo unspecified)	none (no result: PTEN del growth, bCat KO growth)
CCN1CCCC1CNC(=O)c1c(O)c2c([nH]c1=O)CCCC2 (stereo unspecified)	L major viab 52
CC1CC1C(=O)Nc1cc(S(=O)(=O)N2CCOCC2)ccc1N1CCCC1 (stereo unspecified)	none (no result: PTEN del growth, bCat KO growth)
CCOC(=O)C1CCN(C(=O)c2ccccc2NS(=O)(=O)c2ccc(F)cc2)CC1	L major viab 53
COc1cc(-c2nn3c(-c4ccccc4)nnc3s2)cc(OC)c1OC	bCat KO growth 4.9
COc1ccc(NC(=O)Cn2c(=O)n(-c3ccccc3)c(=O)c3oc4ccccc4c32)c(OC)c1	L major viab 61
Cc1ccc(NC(=O)/C=C/c2ccc([N+](=O)[O-])s2)cc1	L major viab 97
Cc1cc(C)n2c(SCC(=O)N(CC(C)C)c3c(N)n(CC(C)C)c(=O)[nH]c3=O)nnc2n1	none (no result: PTEN del growth, bCat KO growth)
O=C(c1ccccc1)c1ccc(N2CCCC2)cc1	none
O=C(O)CCC(=O)N1CCN(c2ccc(C(=O)c3ccc(F)cc3)cc2)CC1	none
CCOC(=O)c1ccc(N=c2sc(C(=O)OC)cc(=O)n2Cc2ccc3c(c2)OCO3)cc1	L major viab 100
CCOC(=O)C1CCN(C(=O)c2cccs2)CC1	none (no result: PTEN del growth, bCat KO growth)
COC(=O)c1cc(=O)n(Cc2cccs2)c(=Nc2ccc(F)cc2)s1	L major viab 98 (no result: PTEN del growth, bCat KO growth)
Cc1cc(NC2CCCCC2)nc(NCc2ccccc2)n1	PTEN del growth 3.2, bCat KO growth 2.6, L major viab 97
COC(=O)c1nn(-c2ccccc2)c(Sc2ccc(C)cc2)c1/C=N/O	none
CC(C#N)(Nc1ccc(Cl)cc1)c1cccnc1 (stereo unspecified)	L major viab 70
CCc1cc2c(cc3c(=O)n(CC(=O)NCCCN4CC(C)CC(C)C4)ncn32)s1 (stereo unspecified)	L major viab 84.5
Cc1ccc(NCC(=O)N/N=C/c2cc3ccccc3nc2Cl)cc1	L major viab 83.7
S=C(NCc1ccco1)N1CCN(C/C=C/c2ccccc2)CC1	L major viab 77 (no result: PTEN del growth, bCat KO growth)
O=C(/C=C/c1cccc(Cl)c1)Nc1ncccn1	none
Clc1cccc(CSC2=NCCCN2)c1	L major viab 60.0
O=C(COc1ccccc1C(=O)NCc1ccncc1)Nc1ccc(Br)cc1	none (no result: PTEN del growth, bCat KO growth)
O=C(CCc1ccccc1)Nc1nnc(-c2cccs2)o1	L major viab 57
Cc1cccc(NC(=O)CCN2CCN(C/C=C/c3ccccc3)CC2)c1	L major viab 91
COC(=O)c1cc(=O)n(CCc2ccccc2F)c(=Nc2ccc(F)c(Cl)c2)s1	L major viab 98.6
COC(=O)N1CCN(c2ccc(Cl)c(Cl)c2)CC1	none
COc1ccc(-n2c3c(c(=O)[nH]c2=O)C(C(F)(F)F)(C(F)(F)F)N=C(CC(C)C)N3)cc1	none
O=C(NCC1CCCO1)c1cc(S(=O)(=O)N2CCCC2)c(Cl)cc1Cl (stereo unspecified)	none (no result: PTEN del growth, bCat KO growth)
Cc1ccccc1N(CC(=O)Nc1ccccc1C(=O)NCc1ccco1)S(=O)(=O)c1ccccc1	none
Brc1cc(Br)c2ncnc(N3CCCCC3)c2c1	bCat KO growth 5.8
CCC1(C)Cc2ccccc2-c2nc(NCCO)n(-c3ccccc3)c(=O)c21 (stereo unspecified)	none
O=C(CCN1CCCC1)Nc1ccccc1	none
COc1ccc(-c2cc(C(=O)Nc3ccc(Cl)cc3Cl)c3ccccc3n2)cc1OC	bCat KO growth 5.4
Cc1ccc(Cn2c(=N)n(CC(=O)c3ccc([N+](=O)[O-])cc3)c3ccccc32)cc1	PTEN del growth 0.9, bCat KO growth 0.9, L major viab 74
CCC/C(=N\NC(=O)c1cccc(C)c1)c1ccccc1	none
O=C(c1ccco1)N1CCN(C(c2ccc(F)cc2)c2nnnn2Cc2cccs2)CC1 (stereo unspecified)	none
Cc1ccc(S(=O)(=O)c2c(C)cc(C)nc2Cl)c(C)c1	L major viab 101
O=C(/C=C/c1ccncc1)c1ccc(NC(=O)c2ccccc2F)cc1	PTEN del growth 2.0, bCat KO growth 1.2, L major viab 100.2
CN(C)c1ccc(/C=C/C(O)=C2/C(=O)N(C)C3(C)CC2c2ccccc2O3)cc1 (stereo unspecified)	L major viab 66
COc1ccccc1-c1nnc2n1N=C(c1ccc(O)c(O)c1)CS2	TNAP inh no acc 67
COc1ccc2c(C(=O)CN3CCN(CCO)CC3)c[nH]c2c1	none
NC(=O)C1CCN(C(=O)c2cccc(S(=O)(=O)N3CCc4ccccc4C3)c2)CC1	none (no result: PTEN del growth, bCat KO growth)
O=C(Nc1nc2ccccc2[nH]1)C12CC3CC(CC(C3)C1)C2	L major viab 90
O=C(Cc1ccccc1)NC(=S)Nc1ccc2oc(-c3ccccc3F)nc2c1	none
Cc1ccc(N(C(=O)Cc2c[nH]c3ccccc23)C(C(=O)NC2CCCCC2)c2ccco2)cc1 (stereo unspecified)	none
CCOC(=O)C1=C(C)OC(N)=C(C#N)C1c1cc2ccccc2nc1N1CCCCC1 (stereo unspecified)	L major viab 86.2
COc1cc2c(cc1OC)[C@H](Cc1ccc(O)cc1)NCC2	none

High-throughput results: PubChem, several laboratories
